The source made the active and inactive calls. The calls are words filed in the database; no cut-off is given here.
What was measured:
[1] = system: CAL-27; experiment: Induction of apoptosis in human CAL-27 cells assessed as downregulation of Oct-4 gene expression at 42 uM by qRT-PCR analysis; format: functional, cell-based
In short: (§1)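 CAL27 cells were treated with test compounds at several concentrations. Relative expression of vimentin, E-cad, Nanog, Oct-4, Bax and BcL-2 was measured by qRT-PCR against vehicle-treated control cells.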

[2] = system: CAL-27; experiment: Induction of apoptosis in human CAL-27 cells assessed as live cells at 42 uM incubated for 24 hrs by Annexin V-FITC/PI staining based flow cytometric analysis (reference value: 99.8 %); format: functional
In short: (§2)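 CAL27 cells were treated with vehicle, doxorubicin or test compounds at 10–63 μM, and apoptosis was assessed by annexin V–FITC/PI staining with flow cytometry. Cells were scored as live, early apoptotic, late apoptotic or necrotic. The vehicle was DMSO (0.01%).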

[3] = system: CAL-27; experiment: Induction of apoptosis in human CAL-27 cells assessed as live cells at 21 uM incubated for 24 hrs by Annexin V-FITC/PI staining based flow cytometric analysis (reference value: 99.8 %); format: functional; in short: as §2
[4] = system: CAL-27; experiment: Induction of apoptosis in human CAL-27 cells assessed as early apoptotic cells at 42 uM incubated for 24 hrs by Annexin V-FITC/PI staining based flow cytometric analysis (reference value: 0.1 %); format: functional; in short: as §2
[5] = system: CAL-27; experiment: Induction of apoptosis in human CAL-27 cells assessed as upregulation of E-cad gene expression at 21 uM by qRT-PCR analysis; format: functional, cell-based
In short: (§3)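 CAL27 cells were treated with test agents at different concentrations. Relative mRNA levels of vimentin, E-cad, Nanog, Oct-4, Bax and Bcl-2 were then quantified by qRT-PCR as apoptosis, EMT and stemness markers.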

[6] = system: CAL-27; experiment: Cell cycle arrest in human CAL-27 cells assessed as accumulation at S phase at 21 uM incubated for 24 hrs by flow cytometry (reference value: 3.6 %); format: functional
[7] = system: CAL-27; experiment: Induction of apoptosis in human CAL-27 cells assessed as late apoptotic cells at 42 uM incubated for 24 hrs by Annexin V-FITC/PI staining based flow cytometric analysis (reference value: 0.1 %); format: functional; conditions: in the assay text read “early apoptotic cells” for “late apoptotic cells”; in short: as §2
[8] = system: HCT-15; experiment: Cytotoxicity against human HCT-15 cells assessed as cell growth inhibition; format: functional, cell-based
In short: (§4)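 Compounds were dissolved in sterile DMSO as 10 mg ml−1 stocks and tested for in vitro growth inhibition of human cancer cell lines. Doxorubicin was the standard drug and DMSO (0.01%) the vehicle control. IC50 values are reported as means.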

[9] = system: CAL-27; experiment: Cell cycle arrest in human CAL-27 cells assessed as accumulation at G2/M phase at 42 uM incubated for 24 hrs by flow cytometry (reference value: 11.9 %); format: functional
[10] = system: CAL-27; experiment: Induction of apoptosis in human CAL-27 cells assessed as upregulation of Bax gene expression at 42 uM by qRT-PCR analysis; format: functional, cell-based; in short: as §3
[11] = system: CAL-27; experiment: Cell cycle arrest in human CAL-27 cells assessed as accumulation at G0/G1 phase at 21 uM incubated for 24 hrs by flow cytometry (reference value: 77.6 %); format: functional
[12] = system: CAL-27; experiment: Cell cycle arrest in human CAL-27 cells assessed as accumulation at G0/G1 phase at 42 uM incubated for 24 hrs by flow cytometry (reference value: 77.6 %); format: functional
[13] = system: CAL-27; experiment: Induction of apoptosis in human CAL-27 cells assessed as late apoptotic cells at 21 uM incubated for 24 hrs by Annexin V-FITC/PI staining based flow cytometric analysis (reference value: 0.1 %); format: functional; in short: as §2
[14] = system: SCC-9; experiment: Cytotoxicity against human SCC-9 cells assessed as cell growth inhibition; format: functional, cell-based; in short: as §4
[15] = system: CAL-27; experiment: Induction of apoptosis in human CAL-27 cells assessed as downregulation of BcL-2 gene expression at 42 uM by qRT-PCR analysis; format: functional, cell-based; in short: as §1
[16] = system: CAL-27; experiment: Induction of apoptosis in human CAL-27 cells assessed as upregulation of Bax gene expression at 21 uM by qRT-PCR analysis; format: functional, cell-based; in short: as §3
[17] = system: CAL-27; experiment: Cytotoxicity against human CAL-27 cells assessed as cell growth inhibition; format: functional, cell-based; in short: as §4
[18] = system: CAL-27; experiment: Induction of apoptosis in human CAL-27 cells assessed as early apoptotic cells at 21 uM incubated for 24 hrs by Annexin V-FITC/PI staining based flow cytometric analysis (reference value: 0.1 %); format: functional; in short: as §2
[19] = system: CAL-27; experiment: Induction of apoptosis in human CAL-27 cells assessed as upregulation of E-cad gene expression at 42 uM by qRT-PCR analysis; format: functional, cell-based; in short: as §3
[20] = system: MCF7; experiment: Cytotoxicity against human MCF7 cells assessed as cell growth inhibition; format: functional, cell-based; in short: as §4
[21] = Cytotoxicity against human BEAS-2B cells assessed as cell growth inhibition; format: toxicity, cell-based
In short: (§5)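 Compounds were dissolved in sterile DMSO as 10 mg ml−1 stocks and tested in vitro for cytotoxicity in a cell-line panel, with DMSO (0.01%) as vehicle control and doxorubicin as standard. Mean IC50 values were reported, and the normal lung epithelial cells were tested up to 100 μM.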

[22] = system: CAL-27; experiment: Induction of apoptosis in human CAL-27 cells assessed as necrotic cells at 42 uM incubated for 24 hrs by Annexin V-FITC/PI staining based flow cytometric analysis (reference value: 0.0 %); format: functional
[23] = system: CAL-27; experiment: Induction of apoptosis in human CAL-27 cells assessed as downregulation of BcL-2 gene expression at 21 uM by qRT-PCR analysis; format: functional, cell-based; in short: as §1
[24] = system: CAL-27; experiment: Induction of apoptosis in human CAL-27 cells assessed as downregulation of vimentin gene expression at 21 uM by qRT-PCR analysis; format: functional, cell-based; in short: as §1
[25] = system: CAL-27; experiment: Induction of apoptosis in human CAL-27 cells assessed as downregulation of Nanog gene expression at 21 uM by qRT-PCR analysis; format: functional, cell-based; in short: as §1
[26] = system: CAL-27; experiment: Induction of apoptosis in human CAL-27 cells assessed as downregulation of Oct-4 gene expression at 21 uM by qRT-PCR analysis; format: functional, cell-based; in short: as §1
[27] = system: CAL-27; experiment: Induction of apoptosis in human CAL-27 cells assessed as downregulation of Nanog gene expression at 42 uM by qRT-PCR analysis; format: functional, cell-based; in short: as §1
[28] = system: CAL-27; experiment: Induction of apoptosis in human CAL-27 cells assessed as downregulation of vimentin gene expression at 42 uM by qRT-PCR analysis; format: functional, cell-based; in short: as §1
[29] = system: CAL-27; experiment: Cell cycle arrest in human CAL-27 cells assessed as accumulation at S phase at 42 uM incubated for 24 hrs by flow cytometry (reference value: 3.6 %); format: functional
[30] = system: CAL-27; experiment: Cell cycle arrest in human CAL-27 cells assessed as accumulation at G2/M phase at 21 uM incubated for 24 hrs by flow cytometry (reference value: 11.9 %); format: functional
[31] = system: A549; experiment: Cytotoxicity against human A549 cells assessed as cell growth inhibition; format: functional, cell-based; in short: as §5
[32] = system: CAL-27; experiment: Induction of apoptosis in human CAL-27 cells assessed as necrotic cells at 21 uM incubated for 24 hrs by Annexin V-FITC/PI staining based flow cytometric analysis (reference value: 0.0 %); format: functional

In the case of `COc1c(O)c(CN2CCN(S(=O)(=O)c3ccc(I)cc3)CC2)c2c(c1O)C1O[C@H](CO)[C@@H](O)[C@H](O)C1OC2=O` (some centres not stated), the Activity [1] is reported as “Active”, the Activity [2] is reported as 94.6% and the Activity [3] is reported as 97.1%. For the same compound, the Activity [4] was 1.7%, the Activity [5] was “Active” and the Activity [6] was 3.5%. It also gave an Activity [7] of 1.7%, an IC50 [8] greater than 100 µM and an Activity [9] of 11.5%. For the same compound, the Activity [10] was “Active”, the Activity [11] was 83.3% and the Activity [12] was 83.7%. The Activity [13] was 0.7%, the IC50 [14] was greater than 100 µM and the Activity [15] was “Active”. For the same compound, the Activity [16] was “Active”, the IC50 [17] was 41.6 µM and the Activity [18] was 1.1%. For the same compound, the Activity [19] was “Active”, the IC50 [20] was greater than 100 µM and the IC50 [21] was greater than 100 µM. For the same compound, the Activity [22] was 2%, the Activity [23] was “Active” and the Activity [24] was “Active”. For the same compound, the Activity [25] was “Active”, the Activity [26] was “Active” and the Activity [27] was “Active”. For the same compound, the Activity [28] was “Active”, the Activity [29] was 1.9% and the Activity [30] was 12.6%. For the same compound, the IC50 [31] was greater than 100 µM and the Activity [32] was 1.1%.
`COc1c(O)c(CN2CCN(CC(=O)Nc3nc4ccc(Cl)cc4s3)CC2)c2c(c1O)C1O[C@H](CO)[C@@H](O)[C@H](O)C1OC2=O` (some centres not stated) showed an IC50 [8] of 97.6 µM, an IC50 [14] of 32.6 µM and an IC50 [17] greater than 100 µM. It also gave an IC50 [20] of 64.1 µM, an IC50 [21] of 44.2 µM and an IC50 [31] of 65.6 µM.
`CCOc1ccc2nc(NC(=O)CN3CCN(Cc4c(O)c(OC)c(O)c5c4C(=O)OC4C5O[C@H](CO)[C@@H](O)[C@@H]4O)CC3)sc2c1` (some centres not stated) showed an IC50 [8] greater than 100 µM, an IC50 [14] greater than 100 µM and an IC50 [17] of 83.7 µM. It also gave an IC50 [20] greater than 100 µM, an IC50 [21] greater than 100 µM and an IC50 [31] greater than 100 µM.
`COc1c(O)c(CN2CCN(S(=O)(=O)c3cccs3)CC2)c2c(c1O)C1O[C@H](CO)[C@@H](O)[C@H](O)C1OC2=O` (some centres not stated) gave an IC50 [8] greater than 100 µM, an IC50 [14] greater than 100 µM and an IC50 [17] greater than 100 µM. The IC50 [20] was greater than 100 µM, the IC50 [21] was greater than 100 µM and the IC50 [31] was greater than 100 µM.
For `COc1c(O)c(CN2CCN(S(=O)(=O)c3ccc([N+](=O)[O-])cc3)CC2)c2c(c1O)C1O[C@H](CO)[C@@H](O)[C@H](O)C1OC2=O` (some centres not stated), the IC50 [8] was greater than 100 µM, the IC50 [14] was greater than 100 µM and the IC50 [17] was 91.6 µM. It also gave an IC50 [20] greater than 100 µM, an IC50 [21] greater than 100 µM and an IC50 [31] greater than 100 µM.
`COc1c(O)c(CN2CCN(CC(=O)Nc3nc4ccc([N+](=O)[O-])cc4s3)CC2)c2c(c1O)C1O[C@H](CO)[C@@H](O)[C@H](O)C1OC2=O` (some centres not stated) showed an IC50 [8] of 85.9 µM, an IC50 [14] of 37.6 µM and an IC50 [17] of 30.5 µM. For the same compound, the IC50 [20] was greater than 100 µM, the IC50 [21] was 58.6 µM and the IC50 [31] was greater than 100 µM.
